As usually defined, the Ki is the equilibrium dissociation constant of an inhibitor or competing ligand from its target. A word on the EC50: it is the concentration needed to bring the measured effect to its halfway point. Read a high EC50 as a less potent agent. What is called IC50 is the concentration at which inhibition is half-maximal.

One assay has as its target T1, Androgen receptor (Homo sapiens, UniProt P10275).
T1 sequence (P10275 whole entry): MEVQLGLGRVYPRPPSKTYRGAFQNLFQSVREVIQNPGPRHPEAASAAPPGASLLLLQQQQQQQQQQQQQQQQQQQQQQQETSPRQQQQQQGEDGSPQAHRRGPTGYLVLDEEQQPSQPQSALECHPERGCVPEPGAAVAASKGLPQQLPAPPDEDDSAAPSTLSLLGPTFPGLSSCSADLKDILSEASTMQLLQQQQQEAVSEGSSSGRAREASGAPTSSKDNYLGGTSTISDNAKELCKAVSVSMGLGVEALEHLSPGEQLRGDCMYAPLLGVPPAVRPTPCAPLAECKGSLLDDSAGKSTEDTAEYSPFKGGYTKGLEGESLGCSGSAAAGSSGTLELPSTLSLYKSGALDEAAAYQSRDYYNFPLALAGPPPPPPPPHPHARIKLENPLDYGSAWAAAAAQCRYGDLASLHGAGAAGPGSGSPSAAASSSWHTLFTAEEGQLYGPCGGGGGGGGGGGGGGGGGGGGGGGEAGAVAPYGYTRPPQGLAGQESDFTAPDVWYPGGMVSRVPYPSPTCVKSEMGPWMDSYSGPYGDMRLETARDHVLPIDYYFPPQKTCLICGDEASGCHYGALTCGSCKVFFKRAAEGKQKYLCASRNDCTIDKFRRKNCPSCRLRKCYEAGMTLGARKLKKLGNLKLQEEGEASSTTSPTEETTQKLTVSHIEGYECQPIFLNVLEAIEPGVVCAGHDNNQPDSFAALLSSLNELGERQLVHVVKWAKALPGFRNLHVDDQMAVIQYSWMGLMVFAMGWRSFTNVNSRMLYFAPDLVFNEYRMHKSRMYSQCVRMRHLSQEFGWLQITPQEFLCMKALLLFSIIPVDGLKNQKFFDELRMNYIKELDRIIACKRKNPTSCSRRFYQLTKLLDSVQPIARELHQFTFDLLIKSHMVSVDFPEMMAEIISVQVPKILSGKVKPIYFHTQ
The experiment in a line: Binding affinity to AR.

Assay [1] addresses T2, Glucocorticoid receptor (Homo sapiens, UniProt P04150).
T2 sequence (P04150 whole entry): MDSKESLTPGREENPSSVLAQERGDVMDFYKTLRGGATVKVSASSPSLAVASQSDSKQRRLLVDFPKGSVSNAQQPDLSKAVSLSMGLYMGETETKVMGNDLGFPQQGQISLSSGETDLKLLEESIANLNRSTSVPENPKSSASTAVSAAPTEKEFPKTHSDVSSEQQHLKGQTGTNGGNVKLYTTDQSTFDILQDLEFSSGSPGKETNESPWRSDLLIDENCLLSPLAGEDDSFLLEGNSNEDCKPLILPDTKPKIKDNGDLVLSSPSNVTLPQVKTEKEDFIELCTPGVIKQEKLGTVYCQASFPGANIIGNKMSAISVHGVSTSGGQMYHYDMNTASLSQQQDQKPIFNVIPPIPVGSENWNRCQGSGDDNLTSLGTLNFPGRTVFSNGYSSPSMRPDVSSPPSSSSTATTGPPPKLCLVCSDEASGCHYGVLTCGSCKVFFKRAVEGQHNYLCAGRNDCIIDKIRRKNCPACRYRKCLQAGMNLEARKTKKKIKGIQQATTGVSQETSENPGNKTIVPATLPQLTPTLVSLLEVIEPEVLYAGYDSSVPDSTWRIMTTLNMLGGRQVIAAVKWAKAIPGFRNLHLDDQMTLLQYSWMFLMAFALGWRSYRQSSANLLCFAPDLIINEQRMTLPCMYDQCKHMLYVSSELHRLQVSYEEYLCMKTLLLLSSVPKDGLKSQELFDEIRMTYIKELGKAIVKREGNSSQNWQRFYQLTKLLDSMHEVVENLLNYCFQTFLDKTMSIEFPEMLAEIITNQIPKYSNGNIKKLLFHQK
The assay can be described thus: Agonist activity at human GR expressed in CV1 cells by GRE activation assay. The class given is functional, cell-based, CV-1.

The target of assay [2] is T3, Mineralocorticoid receptor (Homo sapiens, UniProt P08235).
T3 sequence (P08235 whole entry): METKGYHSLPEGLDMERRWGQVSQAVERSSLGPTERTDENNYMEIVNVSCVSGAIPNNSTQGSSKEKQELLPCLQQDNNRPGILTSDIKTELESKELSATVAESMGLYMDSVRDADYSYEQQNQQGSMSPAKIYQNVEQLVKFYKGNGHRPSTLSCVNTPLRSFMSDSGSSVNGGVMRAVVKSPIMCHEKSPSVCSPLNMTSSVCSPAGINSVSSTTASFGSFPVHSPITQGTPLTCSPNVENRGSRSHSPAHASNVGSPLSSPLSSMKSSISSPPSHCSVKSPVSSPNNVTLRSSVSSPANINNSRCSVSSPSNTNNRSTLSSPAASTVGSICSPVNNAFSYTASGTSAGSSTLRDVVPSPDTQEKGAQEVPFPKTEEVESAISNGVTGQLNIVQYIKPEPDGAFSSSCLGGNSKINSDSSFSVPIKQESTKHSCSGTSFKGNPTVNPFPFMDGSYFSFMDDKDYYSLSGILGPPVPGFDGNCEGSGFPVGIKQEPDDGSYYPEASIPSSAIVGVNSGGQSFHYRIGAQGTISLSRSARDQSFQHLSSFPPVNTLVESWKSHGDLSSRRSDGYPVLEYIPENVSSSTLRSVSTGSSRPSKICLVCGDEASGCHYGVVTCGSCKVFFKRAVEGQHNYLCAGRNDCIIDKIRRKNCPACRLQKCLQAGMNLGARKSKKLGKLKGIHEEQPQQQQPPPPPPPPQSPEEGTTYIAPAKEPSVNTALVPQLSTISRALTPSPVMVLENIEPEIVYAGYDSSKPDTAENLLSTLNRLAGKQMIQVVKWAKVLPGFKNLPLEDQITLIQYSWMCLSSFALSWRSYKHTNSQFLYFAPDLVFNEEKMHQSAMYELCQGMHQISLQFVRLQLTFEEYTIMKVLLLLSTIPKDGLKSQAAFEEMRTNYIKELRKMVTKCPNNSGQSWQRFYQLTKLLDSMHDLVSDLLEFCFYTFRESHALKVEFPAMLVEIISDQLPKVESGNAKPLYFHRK
The experiment in a line: Binding affinity to MR. An outline of the steps: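 Competitive binding assays on PR and MR. Values are means of at least three separate experiments, each with triplicate determinations, ± SEM. A value without SEM comes from a single determination.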

The subject of another assay is RPMI-8226. The assay can be described thus: Antiproliferative activity against human RPMI8226 cells after 4 days. Conditions: RPMI-8226, 96 h. The class given is functional, cell-based.
For assay [3], the target named is T2, Glucocorticoid receptor. The assay can be described thus: Activity at human GR expressed in NHDFneo cells assessed as inhibition of IL-6 production. In kind it is cell-based.
Assay [4] addresses T2, Glucocorticoid receptor. The experiment in a line: Binding affinity to GR.

With `CO/N=C(\C)c1ccsc1/C=C1\Oc2ccc(O)c(OC)c2-c2ccc3c(c21)C(C)=CC(C)(C)N3`, the values for the inhibition constant Ki (at Androgen receptor; in assay [2]; on Glucocorticoid receptor [4]) were 110 nM, 48 nM and 1.1 nM, respectively. At Glucocorticoid receptor [1], this compound gave an EC50 of 0.1 nM. Besides, the IC50 was 9.5 nM in the assay with RPMI-8226 and 0.2 nM on Glucocorticoid receptor [3].

Take `COCc1ccsc1/C=C1\Oc2ccc(O)c(OC)c2-c2ccc3c(c21)C(C)=CC(C)(C)N3`: the Ki on Androgen receptor was found to be 150 nM; in assay [2], 10 nM; on Glucocorticoid receptor [4], 0.2 nM. Moreover, the concentration for a half-maximal effect (EC50) at Glucocorticoid receptor [1] was found to be 0.2 nM. For the same compound, the IC50 in the assay with RPMI-8226 worked out at 8.5 nM; on Glucocorticoid receptor [3], 0.2 nM.

Regarding `COc1c(O)ccc2c1-c1ccc3c(c1/C(=C/c1sccc1CO)O2)C(C)=CC(C)(C)N3`, the Ki stood at 290 nM at Androgen receptor, 980 nM in assay [2] and 0.7 nM on Glucocorticoid receptor [4]. A half-maximal response at Glucocorticoid receptor [1] (EC50) required 0.2 nM. Besides, the IC50 in the assay with RPMI-8226 stood at 4.9 nM; at Glucocorticoid receptor [3] it was 0.2 nM.

The values are drawn from ChEMBL document CHEMBL1148778, “Synthesis and characterization of nonsteroidal glucocorticoid receptor modulators for multiple myeloma” (J Med Chem, 2007).
